Source: ChEMBL document CHEMBL1641414, “Synthesis and pharmacological evaluation of 4-(3,4-dichlorophenyl)-N-methyl-1,2,3,4-tetrahydronaphthalenyl amines as triple reuptake inhibitors” (Bioorg Med Chem, 2011)

Columns and labels:
[1] = target: Sodium-dependent noradrenaline transporter (Homo sapiens, UniProt P23975); test: Inhibition of [3H]norepinephrine reuptake at human NET expressed in MDCK cells by scintillation counting; format: cell-based
[2] = Half life in mouse liver microsome; format: ADME; conditions: liver microsomes
Outline: (§1)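 Microsomal stability and CYP inhibition were run by a contract laboratory under its standard protocols. Stability was measured in human and mouse liver microsomes and reported as t1/2 in min. Midazolam was the reference substrate for CYP3A4.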

Cytochrome P450 2C9 = Cytochrome P450 2C9 (Homo sapiens, UniProt P11712); test: Inhibition of CYP2C9; format: ADME; outline: as §1
Cytochrome P450 2C9, sequence (P11712 whole entry): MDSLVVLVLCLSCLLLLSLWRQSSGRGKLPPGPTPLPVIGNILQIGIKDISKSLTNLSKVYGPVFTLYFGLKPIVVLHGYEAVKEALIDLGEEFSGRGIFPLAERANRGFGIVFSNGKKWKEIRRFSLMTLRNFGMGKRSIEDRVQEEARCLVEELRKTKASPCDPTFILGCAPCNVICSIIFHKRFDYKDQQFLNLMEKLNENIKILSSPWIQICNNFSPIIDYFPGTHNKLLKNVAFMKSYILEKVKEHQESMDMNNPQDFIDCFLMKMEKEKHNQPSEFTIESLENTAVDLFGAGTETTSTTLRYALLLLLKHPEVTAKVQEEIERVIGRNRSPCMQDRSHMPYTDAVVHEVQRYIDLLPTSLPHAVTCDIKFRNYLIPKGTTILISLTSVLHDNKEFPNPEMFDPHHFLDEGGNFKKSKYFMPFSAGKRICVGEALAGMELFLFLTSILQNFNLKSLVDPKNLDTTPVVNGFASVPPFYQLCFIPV

[3] = Half life in human liver microsome; format: ADME; conditions: liver microsomes; outline: as §1
[4] = target: Sodium-dependent dopamine transporter (Homo sapiens, UniProt Q01959); test: Inhibition of [3H]dopamine reuptake at human DAT expressed in CHOK1 cells by scintillation counting; format: cell-based, CHO-K1
Sodium-dependent dopamine transporter, sequence (Q01959 whole entry): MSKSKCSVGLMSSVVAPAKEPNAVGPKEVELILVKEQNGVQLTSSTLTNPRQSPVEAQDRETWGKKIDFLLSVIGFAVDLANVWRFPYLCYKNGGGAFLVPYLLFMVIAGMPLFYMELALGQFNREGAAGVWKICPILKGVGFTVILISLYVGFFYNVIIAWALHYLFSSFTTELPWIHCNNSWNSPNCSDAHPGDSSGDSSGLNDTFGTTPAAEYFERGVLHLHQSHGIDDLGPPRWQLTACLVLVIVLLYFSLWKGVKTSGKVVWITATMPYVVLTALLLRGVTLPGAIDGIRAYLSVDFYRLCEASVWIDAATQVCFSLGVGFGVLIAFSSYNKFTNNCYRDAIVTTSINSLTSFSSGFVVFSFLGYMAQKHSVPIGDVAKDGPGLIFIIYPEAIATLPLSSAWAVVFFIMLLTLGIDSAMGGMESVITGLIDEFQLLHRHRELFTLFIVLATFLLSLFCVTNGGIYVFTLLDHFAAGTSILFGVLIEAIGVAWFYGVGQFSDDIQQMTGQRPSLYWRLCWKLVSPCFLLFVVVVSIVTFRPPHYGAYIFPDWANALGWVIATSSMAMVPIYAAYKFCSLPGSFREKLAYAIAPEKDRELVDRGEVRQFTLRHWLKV

Cytochrome P450 2D6 = Cytochrome P450 2D6 (Homo sapiens, UniProt P10635); test: Inhibition of CYP2D6; format: ADME; outline: as §1
Cytochrome P450 2D6, sequence (P10635 whole entry): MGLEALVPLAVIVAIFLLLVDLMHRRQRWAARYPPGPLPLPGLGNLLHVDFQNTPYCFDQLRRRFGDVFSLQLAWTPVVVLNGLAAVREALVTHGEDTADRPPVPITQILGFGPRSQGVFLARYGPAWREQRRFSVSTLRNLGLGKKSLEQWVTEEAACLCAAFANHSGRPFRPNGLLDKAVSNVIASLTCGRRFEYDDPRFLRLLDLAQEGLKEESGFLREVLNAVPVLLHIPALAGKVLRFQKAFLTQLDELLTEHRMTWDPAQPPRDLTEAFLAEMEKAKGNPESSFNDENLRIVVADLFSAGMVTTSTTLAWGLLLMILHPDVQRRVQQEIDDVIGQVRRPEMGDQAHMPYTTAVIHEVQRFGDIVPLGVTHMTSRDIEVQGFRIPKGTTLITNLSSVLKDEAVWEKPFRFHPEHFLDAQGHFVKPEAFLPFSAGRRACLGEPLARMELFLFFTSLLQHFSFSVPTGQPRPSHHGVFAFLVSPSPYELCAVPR

Cytochrome P450 3A4 = Cytochrome P450 3A4 (Homo sapiens, UniProt P08684); test: Inhibition of CYP3A4; format: ADME; outline: as §1
Cytochrome P450 3A4, sequence (P08684 whole entry): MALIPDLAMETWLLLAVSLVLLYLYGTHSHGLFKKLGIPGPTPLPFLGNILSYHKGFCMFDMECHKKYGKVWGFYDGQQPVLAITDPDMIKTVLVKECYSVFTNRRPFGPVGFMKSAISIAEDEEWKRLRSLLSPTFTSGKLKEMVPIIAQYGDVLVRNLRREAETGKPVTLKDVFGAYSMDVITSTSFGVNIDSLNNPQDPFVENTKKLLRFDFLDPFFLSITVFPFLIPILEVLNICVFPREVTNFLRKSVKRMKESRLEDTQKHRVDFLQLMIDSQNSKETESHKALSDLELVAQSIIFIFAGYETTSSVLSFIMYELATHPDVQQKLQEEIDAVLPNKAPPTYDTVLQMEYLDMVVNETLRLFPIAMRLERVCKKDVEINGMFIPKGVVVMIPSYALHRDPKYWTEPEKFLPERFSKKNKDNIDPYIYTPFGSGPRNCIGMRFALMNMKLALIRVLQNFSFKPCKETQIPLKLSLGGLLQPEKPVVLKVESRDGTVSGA

Cytochrome P450 2C19 = Cytochrome P450 2C19 (Homo sapiens, UniProt P33261); test: Inhibition of CYP2C19; format: ADME
Cytochrome P450 2C19, sequence (P33261 whole entry): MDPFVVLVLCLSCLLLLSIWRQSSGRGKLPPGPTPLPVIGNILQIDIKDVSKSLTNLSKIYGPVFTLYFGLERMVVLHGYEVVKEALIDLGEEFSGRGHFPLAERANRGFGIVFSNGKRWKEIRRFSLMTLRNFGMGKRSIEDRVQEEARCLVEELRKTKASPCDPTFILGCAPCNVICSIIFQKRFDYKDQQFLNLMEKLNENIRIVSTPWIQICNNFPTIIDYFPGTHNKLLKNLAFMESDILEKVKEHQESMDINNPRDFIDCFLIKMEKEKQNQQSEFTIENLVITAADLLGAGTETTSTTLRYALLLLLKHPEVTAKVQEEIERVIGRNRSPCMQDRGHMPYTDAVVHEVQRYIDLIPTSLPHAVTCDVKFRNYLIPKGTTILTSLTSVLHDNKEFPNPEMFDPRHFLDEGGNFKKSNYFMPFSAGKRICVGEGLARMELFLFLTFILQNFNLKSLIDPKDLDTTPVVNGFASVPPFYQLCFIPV

[5] = target: Voltage-gated inwardly rectifying potassium channel KCNH2 (Homo sapiens, UniProt Q12809); test: Inhibition of human ERG
Voltage-gated inwardly rectifying potassium channel KCNH2, sequence (Q12809 whole entry): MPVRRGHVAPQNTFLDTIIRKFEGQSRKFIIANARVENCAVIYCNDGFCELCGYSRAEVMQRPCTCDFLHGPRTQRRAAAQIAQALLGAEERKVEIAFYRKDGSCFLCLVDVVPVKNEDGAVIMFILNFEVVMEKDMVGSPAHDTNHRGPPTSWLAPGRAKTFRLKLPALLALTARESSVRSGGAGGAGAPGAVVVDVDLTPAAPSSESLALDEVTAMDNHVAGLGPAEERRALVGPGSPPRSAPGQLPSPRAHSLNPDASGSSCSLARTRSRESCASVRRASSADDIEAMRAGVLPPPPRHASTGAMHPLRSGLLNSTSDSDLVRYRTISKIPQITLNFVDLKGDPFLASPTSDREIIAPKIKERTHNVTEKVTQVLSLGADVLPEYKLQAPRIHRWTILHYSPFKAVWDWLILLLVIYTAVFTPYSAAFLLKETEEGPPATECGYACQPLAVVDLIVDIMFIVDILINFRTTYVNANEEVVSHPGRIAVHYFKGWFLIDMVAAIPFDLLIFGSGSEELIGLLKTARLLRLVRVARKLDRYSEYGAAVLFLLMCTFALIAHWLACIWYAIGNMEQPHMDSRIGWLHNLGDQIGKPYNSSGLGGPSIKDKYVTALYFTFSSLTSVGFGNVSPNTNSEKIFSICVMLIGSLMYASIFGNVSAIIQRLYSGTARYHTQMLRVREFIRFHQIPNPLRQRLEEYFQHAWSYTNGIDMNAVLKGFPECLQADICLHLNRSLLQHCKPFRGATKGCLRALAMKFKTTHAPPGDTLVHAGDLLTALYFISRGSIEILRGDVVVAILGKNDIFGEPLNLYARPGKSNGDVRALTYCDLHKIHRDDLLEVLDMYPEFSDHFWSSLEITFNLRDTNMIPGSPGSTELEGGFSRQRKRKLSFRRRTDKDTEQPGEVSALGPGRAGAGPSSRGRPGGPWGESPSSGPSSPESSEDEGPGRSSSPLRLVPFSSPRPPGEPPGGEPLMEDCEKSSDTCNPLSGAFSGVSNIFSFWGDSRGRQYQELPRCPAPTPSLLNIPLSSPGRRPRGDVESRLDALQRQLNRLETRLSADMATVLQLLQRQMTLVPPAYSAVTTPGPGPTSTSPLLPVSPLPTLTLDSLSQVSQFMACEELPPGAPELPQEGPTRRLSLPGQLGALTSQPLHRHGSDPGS

[6] = Ratio of drug level in whole brain to plasma of mouse at 30 mg/kg, po after 120 mins; format: ADME, organism-based; design: dose 30 mg/kg, route oral; conditions: read-out: BPR
Outline: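 Male mice were dosed orally once with the HCl salt at 3, 10 and 30 mg/kg, with a 120 min pretreatment before the 5 min tail suspension test. There were 10–12 mice per group. Afterwards, whole brain (ng/g) and plasma (ng/mL) samples were taken from the tested animals to give the brain-to-plasma ratio.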

Mus musculus [7] = test: Antidepressant activity in mouse assessed as decrease in immobility at 100 mg/kg, po after 120 mins by tail suspension test; format: functional; conditions: 2 h
Outline: (§2)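 Male mice (10–12 per group) dosed orally once, 120 min pretreatment, then suspended by the tail. Immobility recorded automatically for 5 min, scored blind, compared with a vehicle group. One-way ANOVA with post-hoc comparisons, p <0.05 taken as significant.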

[8] = Plasma protein binding in mouse at 3 to 30 mg/kg, po after 120 mins; format: ADME, organism-based; design: dose 3-30 mg/kg, route oral; conditions: read-out: PPB
Brain = test: fCmax in mouse brain at 3 to 30 mg/kg, po after 120 mins; format: ADME, organism-based; design: dose 3-30 mg/kg, route oral; conditions: in vivo, 2 h
Outline: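 Brain free level estimated from measured brain concentration in the tail suspension test animals, corrected by mouse plasma protein binding.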

[9] = Drug level in mouse plasma at 10 mg/kg, po after 120 mins; format: ADME, organism-based; design: dose 10 mg/kg, route oral; conditions: read-out: Drug uptake
Outline: (§3)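 Male mice given the HCl salt orally at 3, 10 or 30 mg/kg. Plasma and whole brain were sampled from the tail suspension test animals after the 120 min pretreatment. Levels reported as ng/mL for plasma and ng/g for brain.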

Mus musculus [10] = test: Neurotoxicity in mouse assessed as effect on locomotor activity at 3 to 30 mg/kg, po; format: toxicity, organism-based; design: dose 3-30 mg/kg, route oral; conditions: in vivo
Outline: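 Mice pretreated orally with vehicle or compound, returned to the home cage, then placed individually in locomotor cages with infrared photocell beams. Horizontal and vertical activity monitored in 5 min intervals for up to 60 min; the first 5 min were assessed at 10 and 30 mg/kg. One-way ANOVA, p <0.05.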

Mus musculus [11] = test: Antidepressant activity in mouse assessed as decrease in immobility at 30 mg/kg, po after 120 mins by tail suspension test; format: functional; conditions: 2 h; outline: as §2
Mus musculus [12] = test: Antidepressant activity in po dosed mouse assessed as decrease in immobility after 120 mins by tail suspension test; format: functional, organism-based; outline: as §2
[13] = Drug level in mouse plasma at 30 mg/kg, po after 120 mins; format: ADME, organism-based; design: dose 30 mg/kg, route oral; conditions: read-out: Drug uptake; outline: as §3
[14] = Drug level in mouse plasma at 3 mg/kg, po after 120 mins; format: ADME, organism-based; design: dose 3 mg/kg, route oral; conditions: read-out: Drug uptake; outline: as §3
Mus musculus [15] = test: Antidepressant activity in mouse assessed as decrease in immobility at 10 mg/kg, po after 120 mins by tail suspension test; format: functional; conditions: 2 h; outline: as §2
[16] = Drug level in mouse whole brain at 10 mg/kg, po after 120 mins; format: ADME, organism-based; design: dose 10 mg/kg, route oral; conditions: in vivo, 2 h; outline: as §3
[17] = Drug level in mouse whole brain at 30 mg/kg, po after 120 mins; format: ADME, organism-based; design: dose 30 mg/kg, route oral; conditions: in vivo, 2 h; outline: as §3
[18] = Drug level in mouse whole brain at 3 mg/kg, po after 120 mins; format: ADME, organism-based; design: dose 3 mg/kg, route oral; conditions: in vivo, 2 h; outline: as §3

Sodium-dependent noradrenaline transporter, sequence (P23975 whole entry): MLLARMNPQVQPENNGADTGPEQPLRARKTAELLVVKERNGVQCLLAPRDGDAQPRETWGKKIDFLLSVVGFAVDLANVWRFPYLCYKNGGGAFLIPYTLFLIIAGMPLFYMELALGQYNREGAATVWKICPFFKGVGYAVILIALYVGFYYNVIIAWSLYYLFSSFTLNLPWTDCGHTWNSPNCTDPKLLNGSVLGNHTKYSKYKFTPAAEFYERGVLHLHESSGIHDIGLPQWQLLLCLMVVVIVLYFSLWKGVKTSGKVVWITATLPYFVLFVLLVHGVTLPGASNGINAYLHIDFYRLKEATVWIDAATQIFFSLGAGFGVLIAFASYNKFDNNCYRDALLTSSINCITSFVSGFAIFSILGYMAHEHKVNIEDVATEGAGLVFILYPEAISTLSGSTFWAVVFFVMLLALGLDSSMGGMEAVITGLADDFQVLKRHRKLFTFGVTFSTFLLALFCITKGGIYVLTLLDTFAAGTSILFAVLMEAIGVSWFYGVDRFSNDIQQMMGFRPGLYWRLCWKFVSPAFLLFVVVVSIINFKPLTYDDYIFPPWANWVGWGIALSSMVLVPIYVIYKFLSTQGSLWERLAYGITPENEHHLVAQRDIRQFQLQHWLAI

| SMILES | IC50 [1] [nM] | half-life [2] [h] | IC50 (Cytochrome P450 2C9) [nM] | half-life [3] [h] | IC50 [4] [nM] | IC50 (Cytochrome P450 2D6) [nM] | IC50 (Cytochrome P450 3A4) [nM] | IC50 (Cytochrome P450 2C19) [nM] | also measured |
| --- | --- | --- | --- | --- | --- | --- | --- | --- | --- |
| CN[C@@H]1CCc2ccccc2[C@H]1c1ccc(Cl)c(Cl)c1 | 1640 | 0.333 | > 10000 | 1.58 | 212 | 57 |  |  |  |
| CNC[C@@H]1Cc2ccccc2[C@@H](c2ccc(Cl)c(Cl)c2)C1 | 126 | 1.55 | > 25000 | > 5 | 103 | 917 | > 25000 | 2170 |  |
| CN[C@@H]1Cc2ccccc2[C@H](c2ccc(Cl)c(Cl)c2)C1 |  | > 5 | > 25000 | > 5 | 281 | 20 | > 25000 | > 25000 | IC50 [5]: 5270 nM |
| CN[C@H]1CC[C@@H](c2ccc(Cl)c(Cl)c2)c2ccccc21 [SERTRALINE] |  |  | > 10000 | > 2 |  | 1400 |  | 310 |  |
| CN(C)[C@H]1Cc2ccccc2[C@@H](c2ccc(Cl)c(Cl)c2)C1 | 98 |  |  |  | 319 |  |  |  |  |
| N[C@@H]1Cc2ccccc2[C@@H](c2ccc(Cl)c(Cl)c2)C1 | 731 |  |  |  | 408 |  |  |  |  |
| CNCCCN1c2ccccc2CCc2ccccc21 [DESIPRAMINE] |  |  |  |  |  |  |  |  | Kp at 2 h [6]: 40 |
| CN[C@H]1CCc2ccccc2[C@@H]1c1ccc(Cl)c(Cl)c1 | 766 | 1.68 | > 10000 | 1.77 | 91 | 8 |  |  |  |
| CNC[C@H]1Cc2ccccc2[C@@H](c2ccc(Cl)c(Cl)c2)C1 | 372 |  |  |  | 484 |  |  |  |  |
| CNC[C@H]1Cc2ccccc2[C@H](c2ccc(Cl)c(Cl)c2)C1 |  | > 5 | > 25000 | > 5 |  | 41 | 20100 | 7690 | IC50 [5]: 1610 nM |
| CNC[C@@H]1Cc2ccccc2[C@H](c2ccc(Cl)c(Cl)c2)C1 | 210 | > 5 | > 25000 | > 5 | 111 | 154 | > 25000 | 6020 | IC50 [5]: 2000 nM |
| CN(C)C[C@@H]1Cc2ccccc2[C@H](c2ccc(Cl)c(Cl)c2)C1 (racemic) | 565 |  |  |  | 332 |  |  |  |  |
| N[C@@H]1Cc2ccccc2[C@H](c2ccc(Cl)c(Cl)c2)C1 | 855 |  |  |  | 894 |  |  |  |  |
| CN[C@H]1Cc2ccccc2[C@H](c2ccc(Cl)c(Cl)c2)C1 |  | > 5 | > 25000 | > 5 |  | 67 | > 25000 | > 25000 |  |
| CN[C@@H]1Cc2ccccc2[C@@H](c2ccc(Cl)c(Cl)c2)C1 |  | 2 | > 25000 | > 5 | 62 | 1160 | > 25000 | 5260 | IC50 [5]: 2320 nM |
| CN[C@H]1CCc2ccccc2[C@H]1c1ccc(Cl)c(Cl)c1 | 7260 | 0.1 | > 10000 | 0.917 | 1620 | 495 |  |  |  |
| N[C@H]1Cc2ccccc2[C@@H](c2ccc(Cl)c(Cl)c2)C1 | 174 |  |  |  | 175 |  |  |  |  |
| CN[C@H]1Cc2ccccc2[C@@H](c2ccc(Cl)c(Cl)c2)C1 |  | > 5 | > 25000 | > 5 |  | 2780 | 17100 | 10100 | inhibition in vivo at 100 mg/kg (Mus musculus [7]): 30%; fraction unbound at 2 h [8]: 0.01; IC50 [5]: 1600 nM; fCmax (Brain): 440 nM; concentration at 2 h [9]: 164 ng/mL; Activity (Mus musculus [10]): Non-toxic; inhibition in vivo at 30 mg/kg (Mus musculus [11]): 50%; inhibition (Mus musculus [12]): Dose-dependent effect; concentration at 2 h [13]: 344 ng/mL; concentration at 2 h [14]: 96 ng/mL; inhibition in vivo at 10 mg/kg (Mus musculus [15]): 21%; Drug uptake [16]: 6021 ng; Drug uptake [17]: 13571 ng; Drug uptake [18]: 2830 ng |
| CN[C@@H]1CCc2ccccc2[C@@H]1c1ccc(Cl)c(Cl)c1 | 112 | 0.917 | 7600 | 0.917 | 559 | 33 |  |  |  |
| NCC[C@H]1Cc2ccccc2[C@@H](c2ccc(Cl)c(Cl)c2)C1 |  | > 5 | > 25000 | > 5 | 50 | 13800 | > 25000 | 1640 | IC50 [5]: 1510 nM |
| CN(C)C[C@H]1Cc2ccccc2[C@H](c2ccc(Cl)c(Cl)c2)C1 (mixture of isomers) | 309 |  |  |  | 339 |  |  |  |  |
| CN(C)[C@@H]1Cc2ccccc2[C@H](c2ccc(Cl)c(Cl)c2)C1 | 164 |  |  |  | 273 |  |  |  |  |
| NCC[C@@H]1Cc2ccccc2[C@H](c2ccc(Cl)c(Cl)c2)C1 |  | > 5 | > 25000 | > 5 | 32 | 265 | > 25000 | 3760 | IC50 [5]: 13100 nM |
| CN(C)[C@@H]1Cc2ccccc2[C@@H](c2ccc(Cl)c(Cl)c2)C1 | 174 |  |  |  | 176 |  |  |  |  |
